The sample as a whole holds a higher share of hits than the screen did.
PTEN del growth = suppresses growth of cells with PTEN deletion | 140,000 tested, 1.2% active | HCT116 PTEN-null viability, CellTiter-Glo, 60 h; active compounds read low | viability, % at 10 µM;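 active means viability at or below a set limit, 4 SD under the median of all tested compounds, cut at about 3.7% in these data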;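 further: PTEN knockout HCT116 line with beta catenin targeted HCT116 as companion control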
bCat KO growth = beta-catenin-lacking colon tumor cell growth suppression; 140,000 tested, 1.5% active; HCT116 beta-catenin knockout viability, CellTiter-Glo, 60 h; active compounds read low; viability, % at 10 µM; AID 818;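 active means viability at or under a set limit, the compound median less 4 SD, cut at about 6% in these data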;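 further: 0% = Hyamine 1622 control at 20 µM and 100% = untreated cell control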
HUVEC inhibit = inhibitors of human endothelial cell proliferation; HUVEC proliferation, CellTiter-Glo luminescence, 72 h; active compounds read low; viability, % at 10 µM (by protocol); 86,000 tested, 1.1% active; AID 648;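 active means viability at or below 30%; inactive means viability above 30%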;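 further: 100% = median luminescence of DMSO-only cell control wells on each plate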
H69AR inhibit = growth inhibitors of human H69AR lung tumor cells; 85,000 tested, 6% active; viability, % at 10 µM; H69AR lung tumor viability, ATP luminescence, 72 h; active compounds read low;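 active means viability at or below 40%; inactive means viability above 40%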;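 further: multidrug resistant small cell line overexpressing MRP-1 efflux transporter; 100% = mean luminescence of untreated control wells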
Fibroblast inh = blocks proliferation of human lung fibroblasts; LL 47 human lung fibroblast viability, ATP luminescence; active compounds read low; viability, % at 10 µM; 85,000 tested, 1.1% active; AID 719;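 active means viability at or below 50% in the single dose screen; inactive means viability above 50%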;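 further: compound exposure lasted 72 h before the ATP readout; 100% = median luminescence of untreated cell-only wells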
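Material: human LL 47 lung fibroblast cells; quantity: 1,150 cells/well; medium: IMEM plus 15% FBS; doses: 0.1% DMSO in all compound wells; timing: overnight attachment after seeding, then 72 h compound exposure at 37 °C; detection: CellTiter-Glo luminescence; measure: % viability of median cell-only signal; controls: cell-only wells, no compound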
An asterisk follows results filed as active; / = not tested or not shown.

SMILES	PTEN del growth	bCat KO growth	HUVEC inhibit	H69AR inhibit	Fibroblast inh
O=C(NC1CCCCC1)c1nc2c(nnn2Cc2ccccc2Cl)c(=O)[nH]1	91	95	86	87	108
C/C(Cl)=C\Cn1c(N2CCCC2)nc2c1c(=O)[nH]c(=O)n2C	95	105	96	70	92
CCCCCC(=O)Nc1nc2ccccc2[nH]1	46	51	86	31*	84
COCCN(C(=S)Nc1c(C)cc(C)cc1C)C(C)c1cccnc1 (stereo not drawn)	102	91	/	/	/
Cc1ccc(-c2nnc3ccc(SCC(=O)N4CCCc5ccccc54)nn23)cc1	62	68	/	/	/
O=C(COc1ccc(/C=N/NC(=O)C(=O)N2CCCCCC2)cc1)Nc1ccccc1Cl	101	96	/	/	/
COc1cccc([C@@H]2Oc3ccc(OC)cc3C(=O)[C@H]2OC(=O)N[C@H](C)C2CCCCC2)c1	50	51	/	/	/
COC(=O)/C=c1/s/c(=C(/C#N)C(=O)N2CCCCC2)n(-c2ccccc2)c1=O	99	90	86	36*	102
CC(=O)Nc1ccc(NC(=O)COC(=O)c2c(C)nn(-c3ccccc3)c2C)cc1	96	89	/	/	/
O=C(c1sc2cccc(F)c2c1Cl)N1CCN(c2ncccn2)CC1	92	92	/	/	/
CNc1ccc(Br)cc(C(=O)/C=C/c2cccc(OC)c2OC)c1=O	30	33	31	5.3*	85
O=C(Cn1cnc2sc(-c3ccccc3)cc2c1=O)NCc1ccccc1	2.2*	2.1*	51	22*	65
CC(=O)Nc1ccccc1OCC(=O)N(Cc1ccccc1)C(C)C	77	71	/	/	/
COc1cc(COCC(O)CN2CCN(CCN3C(=O)c4cccc5cccc(c45)C3=O)CC2)cc(OC)c1OC (stereo not drawn)	32	29	/	/	/
CN(/N=C/c1cccs1)c1cc(=O)n(C)c(=O)[nH]1	90	89	15*	94	104
CNc1nc(Nc2ccc(Br)cc2)nc(N)c1[N+](=O)[O-]	84	82	/	/	/
CC(=O)c1ccc(NC(=O)C(=O)c2cn(CC(=O)N3CCCCC3)c3ccccc23)cc1	97	88	/	/	/
Oc1ccc(Br)cc1-c1cc(-c2ccc(Cl)cc2)n[nH]1	3.3*	3.7*	8.1*	54	39*
N#C/C(=C\c1ccc(N2CCOCC2)o1)c1nc2ccccc2[nH]1	60	58	57	20*	83
COCCN1C(=O)c2oc3ccccc3c(=O)c2C1c1ccc(OC)c(OC)c1 (stereo not drawn)	0.2*	0.1*	89	102	102
CC(C)c1ccc2c(c1)C1Cc3ccccc3C1N2 (stereo not drawn)	78	79	/	/	/
CC(C)Cn1c(SCC(=O)N2CCN(S(=O)(=O)c3ccccc3)CC2)nc2ccccc21	58	51	82	31*	95
COCCCNC(=O)CCn1c(=O)c2ccccc2n(CC(=O)Nc2ccc(C)cc2C)c1=O	97	85	99	94	103
O=C(CC12CC3CC(CC(C3)C1)C2)NC(=S)N1CCCCC1	88	95	/	/	/
N#CC1=C(N)C(C#N)(C#N)[C@H](c2ccoc2)[C@H]2CN(Cc3ccccc3)CC=C12	85	89	39	4.0*	69
SMILES	PTEN del growth	bCat KO growth	HUVEC inhibit	H69AR inhibit	Fibroblast inh
COc1cc(CNc2ccc(C)c(C)c2)cc(OC)c1OC	26	17	56	19*	/
Cc1ccc(-c2cc(C(F)F)n3ncc(C(=O)Nc4c(C)nn(Cc5ccccc5Cl)c4C)c3n2)cc1	1.4*	2.4*	/	/	/
COc1ccccc1CNCC(O)Cn1c2ccccc2c2ccccc21 (stereo not drawn)	1.4*	1.5*	/	/	/
OC(CNCC1CCCO1)Cn1c2ccccc2c2ccccc21 (stereo not drawn)	67	74	81	73	83
CC1(C)CC(=O)CC(=O)/C1=N\Nc1c(Cl)cc(Cl)cc1Cl	90	83	/	/	/
O=C(CN(C(=O)CSc1nc2ccccc2o1)c1ccccc1)NC1CCCCC1	85	92	/	/	/
O=S(=O)(/N=C(/Nc1ccc(F)cc1F)c1ccccc1)c1ccc(Br)cc1	92	94	/	/	/
OCCNCc1cc(Br)ccc1OCc1ccc(Cl)cc1	67	62	/	/	/
COc1ccc(C2NC(=O)c3sc(=S)n(-c4ccccc4)c3N2)cc1 (stereo not drawn)	3.2*	41	72	95	108
CCOC(=O)c1[nH]c(C)c(C(=O)Nc2cccc(Cl)c2C)c1C	24	30	46	15*	81
O=c1cc(O)c2sc3nc(-c4cccnc4)cc(C(F)(F)F)c3c2[nH]1	100	94	/	/	/
O=C(CSc1nnc(CCCO)n1-c1ccccc1)Nc1nccs1	99	98	108	95	99
N#Cc1ccc(/C=C/C(=O)c2ccco2)cc1	1.6*	2.3*	/	/	/
C#CCn1cc(C=C2C(=O)c3ccccc3C2=O)c2ccccc21	77	79	/	/	/
CCOc1cc2nc(-c3ccc(OC)c(OC)c3)nc(NCCCN3CCOCC3)c2cc1OC	57	65	58	18*	82
CCOC(=O)Nc1oc2ccccc2c(=O)c1C	94	96	86	95	93
Cc1[nH]c2ccccc2c1CCNC(=O)c1ccc2c(c1[N+](=O)[O-])C(=O)c1ccccc1C2=O	11	2.3*	/	/	/
Cn1c(=O)[nH]c(=O)c2c1nc(CN1CCN(c3cccc(Cl)c3)CC1)n2Cc1ccccc1Cl	31	37	59	12*	83
Cc1ccc(OCc2nc(-c3ccccn3)n[nH]2)cc1	72	91	82	33*	100
Cn1c(=O)c2c(nc(N3CCN(Cc4ccccc4)CC3)n2CCCc2ccccc2)n(C)c1=O	45	52	67	74	89
Cc1ccc(N(CC(=O)N/N=C/c2cc(C)n(-c3ccccc3C)c2C)S(C)(=O)=O)cc1	83	75	/	/	/
Cc1sc2nc(CSc3cccc(C(F)(F)F)c3)[nH]c(=O)c2c1C	86	89	/	/	/
O=C(/C=C/Sc1ccccc1)c1ccc(Cl)cc1	8	11	49	1.6*	33*
C=C(C)COc1ccc(-c2n[nH]c(C)c2Oc2ccccc2OC)c(O)c1	56	58	29*	7.2*	87
Cc1ccc(-c2nnc3n2N=C(c2ccc(Br)cc2)CS3)cc1	91	90	60	6.1*	70
SMILES	PTEN del growth	bCat KO growth	HUVEC inhibit	H69AR inhibit	Fibroblast inh
CN1CCN(c2nc(-c3ccccc3)c3cc(Cl)ccc3n2)CC1	44	56	49	39*	72
COc1ccc2c(c1)sc1nc(-c3ccccc3)cn12	12	12	47	20*	94
O=C(NCc1cc(Br)cc(Br)c1OC(=O)c1ccccc1[N+](=O)[O-])c1ccccc1	62	60	/	/	/
CCC(C(=O)O/N=C(\N)c1ccc(C)cc1)c1ccccc1 (stereo not drawn)	100	100	86	53	93
Cc1cc(CCCCCCCCc2cc(C)cc(=O)o2)oc(=O)c1	88	84	/	/	/
COc1cccc(C2C3=C(N=c4s/c(=C\c5cccc(O)c5)c(=O)n42)c2ccccc2CC3)c1OC (stereo not drawn)	1.7*	2.4*	/	/	/
COc1ccc(OC)c(Nc2cc(C)nc3nc(C)nn23)c1	56	59	75	22*	82

Compound activity deposited in PubChem by SRMLSC.
